Laboratory results taken from ChEMBL document CHEMBL1795219, “4-alkoxy-3-arylfuran-2(5H)-ones as inhibitors of tyrosyl-tRNA synthetase: synthesis, molecular docking and antibacterial evaluation” (Bioorg Med Chem, 2011).
≈ marks a conversion by molar mass, not a printed value.

Columns and labels:
[1] = Inhibition of Staphylococcus aureus TyrRS expressed in Escherichia coli using L-[ring-3,5-3H] tyrosine preincubated for 10 mins by scintillation counting
Summary of the method: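 Aminoacylation assay with purified TyrRS (0.2 nM). Enzyme preincubated with a range of inhibitor concentrations for 10 min at room temperature, then prewarmed mix added at 37 °C. Final mix: 100 mM Tris/Cl pH 7.9, 50 mM KCl, 16 mM MgCl2, 5 mM ATP, 3 mM DTT, 4 mg/ml E. coli MRE600 tRNA, 10 uM tritiated L-tyrosine. Stopped at intervals in ice-cold 7% TCA, filtered, scintillation counted. Rate linear, under 50% tRNA acylation. IC50 is the concentration halving activity.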

[2] = system: Escherichia coli; assay: Antibacterial activity against Escherichia coli ATCC 35218 after 24 hrs by MTT colorimetric method; assay type: functional; conditions: ATCC 35218, 24 h
[3] = system: Candida albicans; assay: Antibacterial activity against Candida albicans ATCC 10231 after 48 hrs by MTT colorimetric method; assay type: functional; conditions: ATCC 10231, 48 h
[4] = system: Staphylococcus aureus; assay: Antibacterial activity against Staphylococcus aureus ATCC 25923 after 24 hrs by MTT colorimetric method; assay type: functional; conditions: ATCC 25923, 24 h
[5] = system: Bacillus subtilis; assay: Antibacterial activity against Bacillus subtilis ATCC 6633 after 24 hrs by MTT colorimetric method; assay type: functional; conditions: ATCC 6633, 24 h

Compound | IC50 [1] | MIC50 [2] | MIC50 [3] | MIC50 [4] | MIC50 [5]
O=C1OCC(OCCN2CCOCC2)=C1c1ccc(Cl)cc1 | 0.62 µM | > 50 mg/L | 2.9 mg/L (≈ 8.96 µM) | 1.3 mg/L (≈ 4.02 µM) | 8.6 mg/L (≈ 26.6 µM)
O=C1OCC(OCCNC2CCCCC2)=C1c1ccccc1 | 87.4 µM |  |  |  | 
O=C1OCC(OCCN2CCOCC2)=C1c1ccccc1 | 6.2 µM | > 50 mg/L | 34.2 mg/L (≈ 118 µM) | 10.4 mg/L (≈ 35.9 µM) | 47.4 mg/L (≈ 164 µM)
CCCCNCCOC1=C(c2ccccc2)C(=O)OC1 | 71.9 µM |  |  |  | 
COc1ccc(C2=C(OCCNC3CCCCC3)COC2=O)cc1OC | > 100 µM |  |  |  | 
O=C1OCC(OCCN2CCCCC2)=C1c1ccccc1 | 53.6 µM |  |  |  | 
O=C1OCC(OCCN2CCOCC2)=C1c1cccc(O)c1 | 25.6 µM | > 50 mg/L | 47.2 mg/L (≈ 155 µM) | 34.3 mg/L (≈ 112 µM) | 47.4 mg/L (≈ 155 µM)
COc1ccc(C2=C(OCCN3CCCCC3)COC2=O)cc1OC | > 100 µM |  |  |  | 
CC(=O)N1CCN(c2ccc(OCC3COC(Cn4ccnc4)(c4ccc(Cl)cc4Cl)O3)cc2)CC1 (configuration not stated) [KETOCONAZOLE] |  |  | 3.8 mg/L (≈ 7.15 µM) |  | 
O=C1OCC(OCCN2CCOCC2)=C1c1ccc(Br)cc1 | 2.4 µM | > 50 mg/L | 12.7 mg/L (≈ 34.5 µM) | 3 mg/L (≈ 8.15 µM) | 15.8 mg/L (≈ 42.9 µM)
COc1cccc(C2=C(OCCN3CCOCC3)COC2=O)c1 | 37.5 µM | > 50 mg/L | > 50 mg/L | 40.8 mg/L (≈ 128 µM) | > 50 mg/L
NC[C@H]1O[C@H](O[C@H]2[C@H](O)[C@@H](O[C@H]3O[C@H](CO)[C@@H](O)[C@H](N)[C@H]3O)[C@H](N)C[C@@H]2N)[C@H](O)[C@@H](O)[C@@H]1O [KANAMYCIN] |  |  |  | 1.2 mg/L (≈ 2.48 µM) | 0.48 mg/L (≈ 0.991 µM)
O=C1OCC(OCCN2CCOCC2)=C1c1ccc(O)cc1 | 0.1 µM | > 50 mg/L | 1.1 mg/L (≈ 3.6 µM) | 0.23 mg/L (≈ 0.753 µM) | 2.1 mg/L (≈ 6.88 µM)
COc1ccc(C2=C(OCCN3CCOCC3)COC2=O)cc1 | 32.8 µM |  |  |  | 
O=C1OCC(OCCNNc2ccc([N+](=O)[O-])cc2)=C1c1ccccc1 | > 100 µM |  |  |  | 
O=C1OCC(OCCN2CCCC2)=C1c1ccccc1 | 35.5 µM |  |  |  | 
CN1CCN(CCOC2=C(c3ccccc3)C(=O)OC2)CC1 | 8.6 µM | > 50 mg/L | > 50 mg/L | 16.5 mg/L (≈ 54.6 µM) | > 50 mg/L
COc1ccc(C2=C(OCCN3CCN(C)CC3)COC2=O)cc1OC | > 100 µM |  |  |  | 
O=C1OCC(OCCN2CCOCC2)=C1c1cccc(Br)c1 | 24.3 µM | > 50 mg/L | > 50 mg/L | 25.5 mg/L (≈ 69.3 µM) | > 50 mg/L
O=C1OCC(OCCN2CCOCC2)=C1c1cccc(Cl)c1 | 20.5 µM |  |  |  | 
O=C1OCC(OCCN2CCCCC2)=C1c1ccc(F)c(F)c1 | > 100 µM |  |  |  | 
CC1(C)S[C@@H]2[C@H](NC(=O)Cc3ccccc3)C(=O)N2[C@H]1C(=O)O [PENICILLIN G] |  | 2.7 mg/L (≈ 8.07 µM) |  |  | 
CCCNCCOC1=C(c2ccccc2)C(=O)OC1 | 29.1 µM | > 50 mg/L | > 50 mg/L | 34.3 mg/L (≈ 131 µM) | > 50 mg/L
CN1CCN(CCOC2=C(c3ccc(Cl)c(Cl)c3)C(=O)OC2)CC1 | > 100 µM |  |  |  | 
O=C1OCC(OCCNCc2ccccc2)=C1c1ccccc1 | > 100 µM |  |  |  | 
